Experimental data published in publication PMC3640342 (Pharmaceutical research, 2013).
In brackets after ≈: the same amount, converted by molar mass. Several values for one entry are separate records, joined by “and”; a condition that tells them apart may be missing. Equal entries are not always repeated. Where two headings read alike, the source gives them in different places.

What was measured:
[1] = tested on: PrP^Sc levels in ScN2a-cl3 cells; test: cells; type: cell-based, mouse
[2] = Hepatic microsomal stability, mouse; type: in vitro ADME; details: mouse, mouse liver microsomes, pH 7.4
Summary of the method: (§1)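 Liver microsomes from mouse, rat or human (~0.5 mg/mL final) were incubated at 37°C with test compound at 1 μM final (0.6% ACN, 0.01% DMSO) in PBS pH 7.4 ± 0.05% PS80, with 1 mM NADPH or PBS.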

[3] = tested on: mouse liver microsomes; test: Hepatic microsomal stability, mouse; type: in vitro ADME; details: 1 μM; for t1/2: NADPH
Summary of the method: as §1

[4] = Hepatic microsomal stability, rat; type: in vitro ADME; details: rat, rat liver microsomes, pH 7.4
Summary of the method: as §1

[5] = tested on: rat liver microsomes; test: Hepatic microsomal stability, rat; type: in vitro ADME; details: 1 μM; for t1/2: NADPH
Summary of the method: as §1

[6] = Hepatic microsomal stability, human; type: in vitro ADME; details: human, human liver microsomes, pH 7.4
Summary of the method: as §1

[7] = tested on: human liver microsomes; test: Hepatic microsomal stability, human; type: in vitro ADME; details: 1 μM; for t1/2: NADPH
Summary of the method: as §1

[8] = Single-dose IV PK at 1 mg/kg; type: in vivo, FVB mice; details: female, FVB, mouse, plasma, iv, 1 mg/kg
Summary of the method: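 Female FVB mice (~25 g) received 1 mg/kg by tail-vein injection in 10% DMSO in PEG400/water (1:1), 10% DMSO, or 10% ethanol in PEG400/water (1:1). Two mice per time point were killed by CO2 at 5 min and 0.25, 0.5, 1, 2, 4 and 6 h, and heparinized plasma was collected. After protein precipitation, samples were assayed by LC/MS/MS, and parameters came from noncompartmental sparse-sampling analysis.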

[9] = Single-dose oral gavage PK at 10 mg/kg; type: in vivo, FVB mice
Summary of the method: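 Female FVB mice (~25 g) were dosed at 10 mg/kg by oral gavage in 20% propylene glycol, 5% ethanol, 5% labrosol and 70% PEG400. Two mice per time point were killed by CO2 at 0.25, 0.5, 1, 2, 4, 6 and 24 h. Heparinized plasma and brain (diluted five-fold in water, homogenized) were assayed by LC/MS/MS.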

[10] = 3-day multidose PK in liquid diet; type: in vivo, FVB mice; details: for Brain and plasma concentrations (C3-day) / Brain concentration (C3-day): 3 days in liquid diet
[11] = tested on: FVB mice; test: Drug tolerance / lethal toxicity on repeated dosing in liquid diet; type: in vivo
[12] = tested on: mouse plasma; details: 1 μM
[13] = tested on: human plasma
[14] = mouse brain homogenate, 1 μM, corrected for dilution
[15] = cell-culture media with 10% FBS, 1 μM
[16] = Solubility at pH 2, pH 7.4 and in FaSSIF; type: physicochemical; details: for Solubility pH 7.4: pH 7.4 (phosphate) buffer
[17] = Media solubility; type: physicochemical; details: media used in the cell-based assays, 10% FBS
[18] = tested on: MDCK-MDR1 cells; test: Bidirectional MDCK-MDR1 cell permeability; type: in vitro ADME, canine; details: for Papp (A−B) / Papp (B−A): 10 μM, pH 7.4; for Efflux ratio: MDCK-MDR1 cells
[19] = Single-dose oral PK at 40 mg/kg; type: in vivo, FVB mice; details: single 40 mg/kg oral dose, ranking among 27 2-AMTs and Compd B
[20] = female, FVB, mouse, brain, po, 10 mg/kg
[21] = female, FVB, mouse, plasma, po, 10 mg/kg

COc1ccc(-c2csc(Nc3ccc(C(F)(F)F)cn3)n2)cc1OC [IND43]
EC50 [1]: 2.53 µM

Cc1ccnc(Nc2nc(-c3cc(-c4ccc(Cl)cc4)no3)cs2)c1 [IND64]
EC50 [1]: 0.85 µM

C(=N\Nc1ccc(-c2cnco2)cc1)/c1ccncc1 [Compd B, (E)-5-(4-(2-(pyridin-4-ylmethylene)hydrazinyl)phenyl)oxazole, reference compound]
EC50 ([1]; Mus musculus, 120 h): 0.25 µM
half-life at 1 μM [2]: 30 min
remaining at 1 h, 1 μM [2]: 29%
t1/2 [3]: rapidly metabolized
half-life at 1 μM [4]: > 60 min
remaining at 1 h, 1 μM [4]: 77%
t1/2 [5]: relatively stable
half-life at 1 μM [6]: > 60 min
remaining at 1 h, 1 μM [6]: 68%
t1/2 [7]: relatively stable
Vd [8]: 1.53 L/kg
clearance [8]: 76 mL/min/kg
%F (absolute oral bioavailability) ([9]; PO 10 mg/kg vs IV 1 mg/kg, plasma): 24.8%
Brain/Plasma AUClast Ratio ([9]; PO 10 mg/kg, 10 mg/kg): 0.51
AUC(0-t) [9, 20]: 1.06 ± 0.1 µM·h
Cmax [9, 20]: 460 ± 160 nM
tmax [9, 20]: 120 min
AUC(0-t) [9, 21]: 2.06 ± 0.06 µM·h
Cmax [9, 21]: 830 ± 380 nM
half-life [9, 21]: 60.6 min
tmax [9, 21]: 30 min
AUC/EC50 ratios in brain and plasma, total concentration ([10]; 100 mg/kg/day for 3 days, AUC = C3-day × τ): greater than 100
Brain and plasma concentrations (C3-day) ([10]; 25 and 50 mg/kg/day): below the level of quantification
Deaths ([11]; 150 mg/kg/day for 8 days in liquid diet): two of four mice
Lethal toxicity ([11]; 25, 50, and 100 mg/kg/day in liquid diet): none showed lethal toxicity
Unbound (%) [12]: 9% and 9.06±2.31%
Unbound (%) ([13]; human plasma, 1 μM): 2.1% and 2.10±1.11%
Unbound (%) [14]: 11% and 11.4±2.89%
Unbound (%) [15]: 37% and 36.5±3.30%

COc1ccc(Nc2nc(-c3ccc(OC)c(OC)c3)cs2)nc1 [IND44]
Solubility pH 7.4 ([16]; room temperature overnight): <1 μM
% remaining after a 60-min incubation [3]: 24%
t1/2 [3]: 29 min
% remaining after a 60-min incubation [5]: 39%
t1/2 [5]: 45 min
% remaining after a 60-min incubation [7]: 48%
t1/2 [7]: 58 min

COc1ccc(-c2csc(Nc3cc(C)ccn3)n2)cc1OC [IND42]
EC50 [1]: 1 µM

Cc1ccc(Nc2nc(-c3ccncc3)cs2)nc1 [IND29]
EC50 [1]: 1.57 µM

c1ccc2cc(Nc3nc(-c4ccncc4)cs3)ncc2c1 [IND85]
EC50 [1]: 0.31 µM
Solubility pH 7.4 ([16]; room temperature overnight): <1 μM
Solubility Media [17]: 116 µM (≈ 35.3 µg/mL)
Papp (A−B) [18]: 3.03 ×10⁻⁶ cm/s
Papp (B−A) [18]: 4.44 ×10⁻⁶ cm/s
Efflux ratio [18]: 1.5
% remaining after a 60-min incubation [3]: 6%
% remaining after a 60-min incubation [5]: 32%
% remaining after a 60-min incubation [7]: 66%
Brain and plasma concentrations (C3-day) ([10]; 40, 80, 130 and 210 mg/kg/day): ≤ 1 µM

COc1ccc(-c2csc(Nc3cnccn3)n2)cc1OC [IND82]
EC50 [1]: 15.6 µM

Cc1ccnc(Nc2nc(-c3ccc(OC(F)(F)F)cc3)cs2)c1 [IND78]
EC50 [1]: > 32 µM

Cc1ccc(Nc2nc(-c3cc(-c4ccccc4)no3)cs2)nc1 [IND33]
EC50 [1]: 0.94 µM
Solubility pH 7.4 ([16]; room temperature overnight): <1 μM
Solubility Media [17]: 225 µM (≈ 75.2 µg/mL)
Papp (A−B) [18]: 6.8 ×10⁻⁶ cm/s
Papp (B−A) [18]: 8.3 ×10⁻⁶ cm/s
Efflux ratio [18]: 1.2
% remaining after a 60-min incubation [3]: 111%
% remaining after a 60-min incubation [5]: 73%
% remaining after a 60-min incubation [7]: 42%
Brain concentration (C3-day) ([10]; 130 mg/kg dose): ~ 30 μM

c1ccc2cc(Nc3nc(-c4cc5ccccc5o4)cs3)ncc2c1 [IND91]
EC50 [1]: 0.92 µM
Brain and plasma concentrations (C3-day) ([10]; 40, 80, 130 and 210 mg/kg/day): ≤ 1 µM

CC(=O)CC(c1ccccc1)c1c(O)c2ccccc2oc1=O (stereo not shown) [Warfarin]
Unbound (%) ([13]; human, plasma, pH 7.4): 0.68±0.0023%

COc1ccc(-c2csc(Nc3cc4ccccc4cn3)n2)cc1OC [IND46]
Solubility pH 7.4 ([16]; room temperature overnight): <1 μM
Solubility Media [17]: 174 µM (≈ 63.2 µg/mL)
% remaining after a 60-min incubation [3]: 58%
% remaining after a 60-min incubation [5]: 61%
% remaining after a 60-min incubation [7]: 83%

Cc1ccc(Nc2nc(-c3ccc(-c4ccccn4)s3)cs2)nc1 [IND76]
EC50 [1]: 1.23 µM

COc1ccc(-c2csc(Nc3ccc4ccccc4n3)n2)cc1OC [IND47]
EC50 [1]: 0.43 µM
Solubility pH 7.4 ([16]; room temperature overnight): <1 μM
Solubility Media [17]: 52 µM (≈ 18.9 µg/mL)
Papp (A−B) [18]: 9.2 ×10⁻⁶ cm/s
Papp (B−A) [18]: 8.9 ×10⁻⁶ cm/s
Efflux ratio [18]: 1
% remaining after a 60-min incubation [3]: 56%
% remaining after a 60-min incubation [5]: 50%
% remaining after a 60-min incubation [7]: 113%
Brain and plasma concentrations (C3-day) ([10]; 40, 80, 130 and 210 mg/kg/day): ≤ 1 µM

Cc1ccc(Nc2nc(-c3c(-c4ccccc4)noc3C)cs2)nc1 [IND36]
EC50 [1]: > 32 µM

Cc1ccnc(Nc2nc(-c3ccc(O)cc3)cs2)c1 [IND49]
EC50 [1]: > 10 µM
AUClast values, brain and plasma [19]: lowest AUClast values

COc1ccc(-c2csc(Nc3cc4ccccc4cn3)n2)cc1 [IND86]
EC50 [1]: 0.34 µM

Cc1ccnc(Nc2nc(-c3ccccc3O)cs2)c1 [IND48]
EC50 [1]: > 10 µM
AUClast values, brain and plasma [19]: lowest AUClast values

COc1ccc(-c2csc(Nc3ccc(C)cn3)n2)c(OC)c1 [IND74]
EC50 [1]: 3.13 µM

Cc1ccnc(Nc2nc(-c3ccncc3)cs2)c1 [IND52]
EC50 [1]: 4.95 µM
Solubility FaSSIF ([16]; fasted-state simulated intestinal fluid): 2 µM (≈ 0.537 µg/mL)
Solubility pH 2.0 ([16]; pH 2 (HCl) buffer, room temperature overnight): 215 μM
Solubility pH 7.4 ([16]; room temperature overnight): 1 μM
Solubility Media [17]: 76 µM (≈ 20.4 µg/mL)
Papp (A−B) [18]: 36.2 ×10⁻⁶ cm/s
Papp (B−A) [18]: 48.7 ×10⁻⁶ cm/s
Efflux ratio [18]: 1.3
% remaining after a 60-min incubation [3]: 0%
% remaining after a 60-min incubation [5]: 8%
% remaining after a 60-min incubation [7]: 30%
Brain concentration (C3-day) ([10]; 40 mg/kg dose): no measurable brain concentrations

Cc1ccc(Nc2nc(-c3ccc(OC(F)(F)F)cc3)cs2)nc1 [IND26]
EC50 [1]: > 10 µM

Cc1ccnc(Nc2nc(-c3ccc4c(c3)OCCO4)cs2)c1 [IND57]
EC50 [1]: > 10 µM

Cc1ccc(Nc2nc(-c3cccc(C#N)c3)cs2)nc1 [IND38]
EC50 [1]: 2.29 µM

Cc1cccc(Nc2nc(-c3cc4ccccc4o3)cs2)n1 [IND22]
EC50 [1]: 1.46 µM
Solubility pH 7.4 ([16]; room temperature overnight): <1 μM
Solubility Media [17]: 20 µM (≈ 6.15 µg/mL)
Papp (A−B) [18]: 9.5 ×10⁻⁶ cm/s
Papp (B−A) [18]: 8.4 ×10⁻⁶ cm/s
Efflux ratio [18]: 0.9
% remaining after a 60-min incubation [3]: 40%
t1/2 [3]: 49 min
% remaining after a 60-min incubation [5]: 64%
t1/2 [5]: > 60 min
% remaining after a 60-min incubation [7]: 99%
t1/2 [7]: > 60 min
